Experimental data from publication PMC3253552 (Biochemical and Biophysical Research Communications, 2011).
Bridge positions count the residues as written; N and C are the ends. Square brackets hold non-standard residues; d marks the D form. Peptide text beside a SMILES is read from it. R8 = C=CCCCCCC[C@@](C)(N)C(=O)O; S5 = C=CCCC[C@](C)(N)C(=O)O

Experiments:
[1] = CD spectroscopy of peptide helicity and thermostability; assay type: physicochemical; settings: peptide 0.1 mg/mL in sodium phosphate buffer pH 7.4, 24°C
How it was run: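 Peptide at 0.1 mg/mL in sodium phosphate buffer, pH 7.4, in a quartz cuvette with 0.2 cm path length. Far-UV CD spectra were scanned from 185 to 240 nm at 24°C. Signal was normalised to mean residue ellipticity to estimate helical content. For thermostability, ellipticity was followed while temperature was raised from 10 to 90°C.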

[2] = molecular target: human ABCA1 (Homo sapiens, UniProt O95477); assay: Cholesterol efflux from ABCA1 transfected BHK cells; assay type: cell-based; settings: [3H] cholesterol, 18 h with peptide
Chain of human ABCA1 (O95477 whole entry): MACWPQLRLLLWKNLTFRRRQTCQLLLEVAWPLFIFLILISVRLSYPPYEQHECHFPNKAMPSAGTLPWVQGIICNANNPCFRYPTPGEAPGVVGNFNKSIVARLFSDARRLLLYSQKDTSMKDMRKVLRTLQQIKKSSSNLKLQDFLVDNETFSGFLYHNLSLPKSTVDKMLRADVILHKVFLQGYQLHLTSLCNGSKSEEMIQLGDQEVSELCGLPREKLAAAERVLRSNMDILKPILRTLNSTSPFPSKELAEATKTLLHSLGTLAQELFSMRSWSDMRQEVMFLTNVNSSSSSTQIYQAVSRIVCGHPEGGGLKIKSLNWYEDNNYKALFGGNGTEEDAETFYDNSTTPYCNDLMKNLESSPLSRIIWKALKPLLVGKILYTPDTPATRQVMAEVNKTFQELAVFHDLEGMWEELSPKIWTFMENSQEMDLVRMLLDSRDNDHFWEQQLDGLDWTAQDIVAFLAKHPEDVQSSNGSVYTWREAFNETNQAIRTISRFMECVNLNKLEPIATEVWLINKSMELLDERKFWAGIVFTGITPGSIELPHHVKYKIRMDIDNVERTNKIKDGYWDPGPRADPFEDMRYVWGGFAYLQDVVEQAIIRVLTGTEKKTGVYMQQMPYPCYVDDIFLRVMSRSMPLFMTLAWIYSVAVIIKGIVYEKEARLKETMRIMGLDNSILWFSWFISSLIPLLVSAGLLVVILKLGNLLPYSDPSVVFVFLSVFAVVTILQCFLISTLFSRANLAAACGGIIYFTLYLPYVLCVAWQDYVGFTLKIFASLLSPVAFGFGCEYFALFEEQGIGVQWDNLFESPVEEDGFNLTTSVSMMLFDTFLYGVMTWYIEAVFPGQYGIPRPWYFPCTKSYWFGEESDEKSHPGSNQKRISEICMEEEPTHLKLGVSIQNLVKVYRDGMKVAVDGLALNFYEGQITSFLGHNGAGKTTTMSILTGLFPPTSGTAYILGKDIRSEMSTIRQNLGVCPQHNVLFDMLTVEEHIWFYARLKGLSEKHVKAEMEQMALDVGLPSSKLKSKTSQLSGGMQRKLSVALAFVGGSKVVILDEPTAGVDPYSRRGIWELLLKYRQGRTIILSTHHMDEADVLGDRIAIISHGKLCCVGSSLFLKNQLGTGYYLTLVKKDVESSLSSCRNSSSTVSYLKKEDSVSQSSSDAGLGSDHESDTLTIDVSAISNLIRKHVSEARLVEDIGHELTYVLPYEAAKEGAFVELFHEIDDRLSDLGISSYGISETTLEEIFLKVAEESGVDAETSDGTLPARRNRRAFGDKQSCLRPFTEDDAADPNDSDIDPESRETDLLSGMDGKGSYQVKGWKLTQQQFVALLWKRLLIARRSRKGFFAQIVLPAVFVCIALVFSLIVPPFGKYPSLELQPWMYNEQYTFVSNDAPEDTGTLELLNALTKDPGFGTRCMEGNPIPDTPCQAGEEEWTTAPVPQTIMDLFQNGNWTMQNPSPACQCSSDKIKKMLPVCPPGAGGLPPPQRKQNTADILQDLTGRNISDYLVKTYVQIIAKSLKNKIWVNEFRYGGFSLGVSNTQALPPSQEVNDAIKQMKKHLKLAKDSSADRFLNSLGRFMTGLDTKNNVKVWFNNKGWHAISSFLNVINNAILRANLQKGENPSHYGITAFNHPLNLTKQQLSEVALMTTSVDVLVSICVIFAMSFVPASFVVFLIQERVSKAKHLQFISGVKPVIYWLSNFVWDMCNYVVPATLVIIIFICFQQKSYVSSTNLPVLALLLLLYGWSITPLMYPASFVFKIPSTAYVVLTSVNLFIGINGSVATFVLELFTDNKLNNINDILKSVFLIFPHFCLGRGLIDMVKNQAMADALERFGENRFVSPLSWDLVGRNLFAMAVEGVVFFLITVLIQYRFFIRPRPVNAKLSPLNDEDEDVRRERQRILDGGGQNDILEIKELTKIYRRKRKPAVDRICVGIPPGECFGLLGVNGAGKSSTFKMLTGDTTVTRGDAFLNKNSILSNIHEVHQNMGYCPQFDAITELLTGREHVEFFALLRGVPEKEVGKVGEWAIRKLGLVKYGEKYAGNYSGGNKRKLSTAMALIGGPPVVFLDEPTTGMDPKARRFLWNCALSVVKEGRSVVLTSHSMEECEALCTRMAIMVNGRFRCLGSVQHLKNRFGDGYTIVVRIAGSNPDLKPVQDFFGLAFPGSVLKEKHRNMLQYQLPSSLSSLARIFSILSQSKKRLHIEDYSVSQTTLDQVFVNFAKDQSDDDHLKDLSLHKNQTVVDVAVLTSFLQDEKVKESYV

[3] = tested on: pepsin; assay: Peptide proteolysis by pepsin, loss of intact peptide by MALDI-TOF MS; assay type: in vitro ADME; settings: for susceptibility to proteolysis by pepsin (in words): pepsin 0.5 μg/ml, 10% acetic acid pH 2, peptide 500 μg/ml, 37°C, MALDI-TOF MS; for remaining at 24 h, 500 μg/ml: pepsin, pH 2
[4] = tested on: chymotrypsin; assay: Peptide proteolysis by chymotrypsin, loss of intact peptide by MALDI-TOF MS; assay type: in vitro ADME; settings: pH 7
[5] = cited from earlier work

Row | Molecule | helicity in aqueous buffer at 24°C [1] [%] | increase in cholesterol efflux by the ABCA1 transporter compared to A10 [2] [fold] | susceptibility to proteolysis by pepsin (in words) [3] | remaining at 24 h, 500 μg/ml [3] [%] | remaining at 24 h, 500 μg/ml [4] [%] | helicity when associated with lipids ([5]; apoA-I associated with lipids) | helicity in the lipid-free state ([5]; lipid-free apoA-I)
1 | CC(=O)N[C@H](C(=O)N[C@@H](CC(C)C)C(=O)N[C@@H](CC(=O)O)C(=O)N[C@@H](CO)C(=O)N[C@@H](Cc1ccccc1)C(=O)N[C@@H](CCCCN)C(=O)N[C@H](C(=O)N[C@@H](CO)C(=O)N[C@@]1(C)CCCC=CCCC[C@@](C)(C(=O)N[C@@H](CCC(=O)O)C(=O)N[C@@H](CCC(=O)O)C(=O)N[C@@H](Cc2ccc(O)cc2)C(=O)N[C@H](C(=O)N[C@@H](CCCCN)C(=O)N[C@@H](CCCCN)C(=O)N[C@@H](CC(C)C)C(=O)N[C@@H](CC(N)=O)C(=O)N[C@H](C(=O)N[C@@H](CCC(N)=O)C(N)=O)[C@@H](C)O)[C@@H](C)O)NC(=O)[C@H](C)NC(=O)[C@H](CO)NC(=O)[C@H](CC(C)C)NC1=O)C(C)C)C(C)C [S1A10] (Ac-VLDSFKVS[S5]LSA[S5]EEYTKKLNTQ-NH2; staple 9-13) | 62 | > 10 | resistant to proteolysis | 0.4 | 0.6 |  | 
2 | CC(=O)N[C@H](C(=O)N[C@@H](CC(C)C)C(=O)N[C@@H](CC(=O)O)C(=O)N[C@@H](CO)C(=O)N[C@@H](Cc1ccccc1)C(=O)N[C@@H](CCCCN)C(=O)N[C@H](C(=O)N[C@@H](CO)C(=O)N[C@]1(C)CCCCCCC=CCCC[C@@](C)(C(=O)N[C@H](C(=O)N[C@@H](CCCCN)C(=O)N[C@@H](CCCCN)C(=O)N[C@@H](CC(C)C)C(=O)N[C@@H](CC(N)=O)C(=O)N[C@H](C(=O)N[C@@H](CCC(N)=O)C(N)=O)[C@@H](C)O)[C@@H](C)O)NC(=O)[C@H](CCC(=O)O)NC(=O)[C@H](CCC(=O)O)NC(=O)[C@H](CC(C)C)NC(=O)[C@H](C)NC(=O)[C@H](CO)NC(=O)[C@H](CC(C)C)NC1=O)C(C)C)C(C)C [S2A10] (Ac-VLDSFKVS[R8]LSALEE[S5]TKKLNTQ-NH2; staple 9-16) | 97 | > 10 | resistant to proteolysis | 12.2 | 3.8 |  | 
3 | apoA-I: full length apolipoprotein, the main protein on High Density Lipoproteins |  |  |  |  |  | over 67% | about 48%
